# Hits are enriched below; roughly 4.1% of the tested compounds scored in any of these assays.
# hERG protect: hERG (human) protection from proarrhythmic block; 310,000 tested, 0.51% active; CHO-hERG, FluxOR thallium flux, dofetilide IC70 present; activation (rescue from dofetilide block), less the hit threshold, % at 10 µM;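 active means activation above the mean of controls blocked by dofetilide plus 5 SD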;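 further: thallium influx through hERG after potassium depolarization seen as dye fluorescence rise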
# KCNK3 inh: human KCNK3 channel inhibition, primary screen; O14649; CHO-KCNK3 thallium flux, FluxOR fluorescence; hits give low values; B-score at 10 µM; 340,000 tested, 0.84% active; AID 602410;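 active means B-score under library mean minus 4 SD, starting fluorescence ratio at most library mean plus 5 SD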;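 further: more negative B-score means stronger inhibition of thallium flux through KCNK3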
# Target sequence (O14649 whole entry, looked up): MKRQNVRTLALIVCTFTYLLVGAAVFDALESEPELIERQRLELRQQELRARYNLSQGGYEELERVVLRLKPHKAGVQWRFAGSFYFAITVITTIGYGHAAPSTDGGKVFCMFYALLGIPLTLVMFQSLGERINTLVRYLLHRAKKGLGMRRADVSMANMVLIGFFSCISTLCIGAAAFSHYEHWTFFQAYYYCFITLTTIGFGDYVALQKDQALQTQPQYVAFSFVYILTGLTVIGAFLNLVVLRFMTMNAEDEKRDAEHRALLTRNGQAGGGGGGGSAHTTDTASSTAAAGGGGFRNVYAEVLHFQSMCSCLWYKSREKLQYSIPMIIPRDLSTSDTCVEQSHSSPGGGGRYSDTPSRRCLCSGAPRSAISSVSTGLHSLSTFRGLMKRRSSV
# KCC2 mod: KCC2 (human) Cl- transport modulation | Q9H2X9 | KCC2 cells, thallium flux FluoZin-2 fluorescence | B-score of Tl+ flux slope (higher = more flux/activation; lower = inhibition) at 10 µM | 190,000 tested, 2.2% active | AID 1456;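 active means thallium flux slope and its plate-corrected score both differing from the plate sample mean at a set confidence after two filtering rounds, in either direction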;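 further: slope of fluorescence scaled to starting intensity during 10 to 20 s after thallium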
# KCNQ1 act: potentiates or activates the human KCNQ1 potassium channel. P51787. CHO-K1 KCNQ1, thallium flux FluxOR fluorescence; hits give high values. B-score at 10 µM. 310,000 tested, 0.35% active;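 active means fluorescence ratio B-score, a plate-corrected score, at least three library SD, with initial intensity B-score within 5 SD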
#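 System: CHO-K1 cells stably expressing KCNQ1 / Medium: assay buffer for compound exposure, DMSO matched across wells / Reagent: thallium- and potassium-containing depolarizing buffer / Compound: one concentration, matched DMSO / Incubation: 20 min compound pretreatment at room temperature / Measured by: kinetic FluxOR fluorescence, 10 s baseline plus 110 s post-stimulus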
# KCNK9 inh: human KCNK9 channel inhibition; B-score at 10 µM; AID 488922; HEK293 KCNK9, FluxOR thallium flux fluorescence; hits give low values; Q9NPC2; 310,000 tested, 1.2% active;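 active means ratio B-score over 3 SD below the library mean, with starting fluorescence within 5 SD of its mean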;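 further: negative B-score means less thallium flux so channel inhibition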
# KCNQ1 inh: blocks the human KCNQ1 potassium channel; P51787; CHO-K1 KCNQ1, FluxOR thallium flux fluorescence; hits give high values; B-score at 10 µM; 310,000 tested, 1.3% active;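 active means compounds whose thallium flux B-score, printed positive for inhibition, exceeds three library SD while starting fluorescence stays within three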;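 further: channel opened by potassium depolarization with thallium stimulus after 20 min compound exposure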
# KCC2 sec1: KCC2 (human) modulation, secondary assay; shares compounds with KCC2 mod; HEK293-KCC2, thallium flux, FluoZin2 fluorescence; hits give high values; 3,700 tested, 15% active; normalised thallium flux (F/F0 slope) at 10 µM;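 active means thallium flux slope above the same plate's solvent-only control mean plus 3 SD; inconclusive means the two replicate wells disagree; inactive means no significant difference from solvent-only control wells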
# KCC2 bumet counter: bumetanide-insensitive thallium flux in KCC2 cells with ouabain, counter-screen; shares compounds with KCC2 mod; HEK293-KCC2 + bumetanide/ouabain, thallium flux FluoZin2; hits give high values; normalized thallium flux at 10 µM; 3,700 tested, 49% active;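 active means thallium entry rate above the same plate's blocked-transporter control wells by more than 3 SD; inconclusive means the two repeat wells disagree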;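 further: raw slope of fluorescence over initial fluorescence between 10 and 20 s after thallium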
# KCC2 secondary2: KCC2 (human) modulation, second secondary assay | 3,700 tested, 23% active | AID 1715 | HEK293-KCC2, thallium flux FluoZin2 fluorescence; actives lie on both sides; F/F0 rise rate, 10–20 s post-thallium | normalized thallium flux at 10 µM | shares compounds with KCC2 mod;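 active means thallium flux slope more than 3 SD above or below the plate's solvent-only control mean, mostly below; inconclusive means the two repeat wells disagreed; inactive means no significant shift from solvent-only controls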;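 further: raw slope with 0.1% DMSO as baseline and bumetanide as block control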
# HEK counter1: acts in parental HEK cells, KCC2 counter-screen | thallium flux rate (normalised fluorescence) at 10 µM | AID 1716 | shares compounds with KCC2 mod | HEK293 parental cells, thallium flux FluoZin2, ouabain; baseline-ratio fluorescence slope, 10–20 s after thallium | 3,700 tested, 46% active;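 active means thallium flux rate significantly above the same plate's solvent-only control wells, beyond their mean plus 3 SD; inconclusive means the two replicate wells gave conflicting results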
# KCC2 retest ouab: KCC2 (human) modulation, ouabain retest | 3,700 tested, 48% active | AID 1717 | shares compounds with KCC2 mod | HEK293-KCC2, thallium flux FluoZin2 fluorescence; bidirectional: low = inhibitor, high = activator | raw Tl+ flux slope (below DMSO = inhibition, above = activation) at 10 µM;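 active means thallium flux slope beyond 3 SD from same-plate DMSO control mean in most replicates, usually higher, sometimes lower; inconclusive means repeat tests gave conflicting results; inactive means no significant difference from controls in most replicates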;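 further: slope of initial-normalized fluorescence between seconds 10 and 20 after thallium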
# HEK counter2: acts in parental HEK cells, second KCC2 counter-screen | 3,700 tested, 33% active | shares compounds with KCC2 mod | HEK293 parental, thallium flux FluoZin-2 fluorescence slope | thallium flux slope at 10 µM | AID 1718;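 active means thallium flux slope above the same plate's solvent-control mean plus 3 SD in both duplicate wells; inconclusive means duplicate wells that disagreed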;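 further: run without ouabain in cells lacking the KCC2 cotransporter; slope of fluorescence scaled to its starting value between 10 and 20 s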
# * = called active by the depositor; i = inactive; ? = inconclusive; . = no result given.
SMILES,hERG protect,KCNK3 inh,KCC2 mod,KCNQ1 act,KCNK9 inh,KCNQ1 inh,KCC2 sec1,KCC2 bumet counter,KCC2 secondary2,HEK counter1,KCC2 retest ouab,HEK counter2
COC(=O)CSc1nnc(SCc2ccccc2)s1,-6,i,.,i,i,i,0.0058,?,0.021*,0.006*,0.012*,0.0087
O=C(c1ccc(F)cc1)N1CCN(c2ccccn2)CC1,-7,i,.,i,i,i,.,.,.,.,.,.
O=C(CCCCC(=O)Nc1ccccc1Cl)Nc1ccccc1Cl,-7,i,.,i,i,i,.,.,.,.,.,.
CC(C)(C)NC(=O)C(=O)NNC(=O)c1ccccc1,-2,i,3.7*,i,i,i,0.019*,0.034*,0.035,0.017*,0.029,0.012*
CCOc1ccc(CCNC(=O)C2CCC(=O)N2CCc2ccccc2)cc1OCC (stereo not drawn),-9,i,.,i,i,i,0.016,0.004,0.031,0.0069,0.016,0.0098
COC(=O)c1nn(-c2cccc(C)c2)c2nnc(Cc3ccc(C)cc3)c(=O)n12,-8,i,-1.9,i,i,i,.,.,.,.,.,.
CC(C)(C)c1ccc(C(=O)C2CCCN(C(=O)c3ccccn3)C2)cc1 (stereo not drawn),-22,i,.,i,i,i,.,.,.,.,.,.
Cc1ccccc1-n1nnnc1SCC(=O)NCC1(N2CCOCC2)CCCCC1,.,i,.,.,.,.,.,.,.,.,.,.
OCC1N=C(c2ccccn2)OC1c1ccccc1 (stereo not drawn),-5,i,-5.8*,i,i,i,0.0072,0.007,0.03,0.0072,0.02,0.01*
Cc1ccc(C(=O)/C=C/Nc2ccccc2C(N)=O)cc1,-2,i,-3.3*,i,i,i,0.017,0.0065*,?,0.007,0.015,0.01
CCOc1cccc(C(=O)NC(=S)Nc2cccc(C)c2)c1,1,i,6.4*,i,i,i,0.0067,0.011*,0.034,0.012*,?,0.015*
Cc1cn([C@H]2C[C@H](O)[C@@H](CCC(=O)NCc3ccccc3)O2)c(=O)[nH]c1=O,.,i,.,.,.,.,.,.,.,.,.,.
COC(=O)C1=CO[C@@H](O[C@@H]2O[C@H](CO)[C@@H](O)[C@H](O)[C@H]2O)C2C1CC(O)O[C@H]2C (stereo partly drawn),.,i,.,.,.,.,.,.,.,.,.,.
Cc1noc(C(=O)Nc2ccc(F)c(Cl)c2)c1Cl,-1,i,.,i,i,i,.,.,.,.,.,.
c1ccc2c(c1)[nH]c1c(N3CCC4(CC3)OCCO4)ncnc12,-19,i,.,i,i,i,0.0061,0.0049,0.032,0.0078,0.018,0.012
CN(C)c1ccc(/C=C/c2ccc3c4ccccc4ccc3[n+]2-c2ccccc2)cc1,.,-16*,-3.2*,.,.,.,0.005,0.0041,0.024*,?,0.014*,0.01
COc1ccc2ncc(S(=O)(=O)c3ccccc3)c(N3CCN(c4ccccc4)CC3)c2c1,-5,i,-0.12,i,i,i,.,.,.,.,.,.
Cc1cccc(NC2=NC(=S)N(c3cccc(C(=O)O)c3)C23CCCCC3)c1,-7,i,-2.3,i,i,i,.,.,.,.,.,.
O=C(OCCCc1ccncc1)c1ccc(S(=O)(=O)N2CCOCC2)cc1,-5,i,.,i,i,i,0.0095,0.018*,0.034,0.011*,0.022,0.011*

# Screening results: PubChem BioAssay, several laboratories
